ChEMBL document CHEMBL1132971, “New azolidinediones as inhibitors of protein tyrosine phosphatase 1B with antihyperglycemic properties” (J Med Chem, 2000)
Blank lines part the entries; values can stand above or below the compound they belong to. Activity calls are given as the source filed them. The rule behind the calls is not given here.

Experiments:
Mus musculus [1] = test: Evaluated for their ability to decrease plasma insulin levels in mouse at a dose 100 mg/kg/day, **p indicates <0.01; assay type: functional
Summary of the method: (§1)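 Diabetic db/db or ob/ob mice dosed orally once daily for 4 days. Plasma glucose and insulin reported as percent change from a vehicle-treated group. 4-6 mice per group. Significance set at p < 0.05 or p < 0.01 versus vehicle; NS means generally less than -15% change.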

Mus musculus [2] = test: Evaluated in vivo for their ability to decrease plasma glucose levels in diabetic C57BL/KsJ ob/ob mouse at a dose 100 mg/kg/day, **p indicates <0.01; assay type: functional
Summary of the method: (§2)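 Mice dosed orally once daily for 4 days; plasma glucose and insulin measured and expressed as percent change versus a vehicle-treated group (mean ± SE, 4-6 mice/group). NS is generally less than -15% change. Significance is versus vehicle-treated mice.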

[3] = target: T1, Tyrosine-protein phosphatase non-receptor type 1 (Rattus norvegicus) (UniProt P20417); test: Inhibition of PTPase activity using recombinant r-PTP1B as the enzyme and IR-triphosphopeptide as substrate at 50 uM
T1 sequence (whole entry): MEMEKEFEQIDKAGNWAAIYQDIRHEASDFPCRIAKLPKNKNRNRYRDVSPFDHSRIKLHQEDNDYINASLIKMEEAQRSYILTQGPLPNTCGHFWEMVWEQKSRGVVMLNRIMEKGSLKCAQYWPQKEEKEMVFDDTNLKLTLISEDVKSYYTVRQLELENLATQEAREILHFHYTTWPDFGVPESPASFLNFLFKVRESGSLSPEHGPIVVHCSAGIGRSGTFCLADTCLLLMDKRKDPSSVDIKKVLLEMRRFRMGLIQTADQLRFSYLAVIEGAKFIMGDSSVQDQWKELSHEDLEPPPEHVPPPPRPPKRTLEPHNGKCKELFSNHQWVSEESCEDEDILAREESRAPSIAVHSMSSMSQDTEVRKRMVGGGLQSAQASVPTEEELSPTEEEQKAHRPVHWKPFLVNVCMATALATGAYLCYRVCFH
Summary of the method: (§3)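 Rat recombinant PTP1B in 33 mM TRIS-HCl, 2 mM EDTA, 50 mM β-mercaptoethanol, pH 7.4 (about 1000-2000 nmol/min/mg). Preincubated 10 min at 37 °C with or without compound in HEPES buffer pH 7.4. Released phosphate read by malachite green-ammonium molybdate at 650 nm against a phosphate standard. Quadruplicates. IC50 by four-parameter logistic fit.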

[4] = target: T2, Tyrosine-protein phosphatase non-receptor type 1 (Rattus norvegicus, UniProt P20417); test: Inhibition of PTPase activity in rat hepatic membrane at a concentration of 50 uM using pNPP as the substrate; assay type: cell membranes, Liver
T2 sequence (P20417 whole entry): T1 sequence (whole entry)
Summary of the method: (§4)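 Liver membranes from male Sprague-Dawley rats (100-150 g), about 30 µg protein per well. Preincubated 10 min at 37 °C with compound in 1.25% DMSO in 50 mM HEPES pH 7.4. Then 6.33 mM pNPP for 30 min at 37 °C, stopped with NaOH. p-Nitrophenol read at 410 nm. Run in triplicate. Reported as percent of untreated control.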

Mus musculus [5] = test: Evaluated in vivo for their ability to decrease plasma glucose levels in diabetic C57BL/KsJ db/db mouse at a dose 100 mg/kg/day, *p indicates <0.05; assay type: functional; summary of the method: as §2
[6] = target: T2, Tyrosine-protein phosphatase non-receptor type 1; test: Inhibition of PTPase activity using recombinant Protein-tyrosine phosphatase 1B and IR-triphosphopeptide as substrate; ND is no data.
Mus musculus [7] = test: Evaluated for their ability to decrease plasma insulin levels in mouse at a dose 100 mg/kg/day; NS=not significant; assay type: functional, organism-based; summary of the method: as §1
[8] = target: T1, Tyrosine-protein phosphatase non-receptor type 1 (Rattus norvegicus); test: IC50 for PTPase activity, recombinant r-PTP1B as the enzyme .
Mus musculus [9] = test: Evaluated in vivo for their ability to decrease plasma glucose levels in diabetic C57BL/KsJ db/db mouse at a dose 100 mg/kg/day.([…]); assay type: functional; summary of the method: as §1
[10] = target: T2, Tyrosine-protein phosphatase non-receptor type 1; test: Inhibition of PTPase activity using recombinant r-PTP1B as the enzyme and IR-triphosphopeptide as substrate; summary of the method: as §3
[11] = target: T3, Tyrosine-protein phosphatase non-receptor type 1 (Mus musculus) (UniProt P35821); test: In vivo ability to decrease plasma glucose levels in diabetic C57BL/KsJ ob/ob mouse at a dose 100 mg/kg/day; assay type: functional, organism-based; summary of the method: as §1
T3 sequence (whole entry): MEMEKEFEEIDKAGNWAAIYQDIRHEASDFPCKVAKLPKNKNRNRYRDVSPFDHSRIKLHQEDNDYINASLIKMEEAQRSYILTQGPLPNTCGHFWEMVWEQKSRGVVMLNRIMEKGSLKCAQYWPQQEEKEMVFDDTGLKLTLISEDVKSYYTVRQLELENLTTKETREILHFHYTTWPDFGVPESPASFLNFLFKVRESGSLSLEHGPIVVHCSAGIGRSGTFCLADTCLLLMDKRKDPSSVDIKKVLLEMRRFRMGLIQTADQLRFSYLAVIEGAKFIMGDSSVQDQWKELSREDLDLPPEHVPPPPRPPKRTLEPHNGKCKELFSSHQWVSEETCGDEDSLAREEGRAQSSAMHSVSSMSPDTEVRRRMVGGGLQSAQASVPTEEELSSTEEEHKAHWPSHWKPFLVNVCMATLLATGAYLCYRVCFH

[12] = target: T3, Tyrosine-protein phosphatase non-receptor type 1 (Mus musculus); test: Ability to decrease plasma insulin levels in mouse at a dose 100 mg/kg/day; assay type: functional, organism-based; summary of the method: as §1
[13] = target: T1, Tyrosine-protein phosphatase non-receptor type 1 (Rattus norvegicus); test: Inhibition of PTPase (PTP1B) activity in rat hepatic membrane at 50 uM concentration, using pNPP as the substrate; assay type: cell membranes; settings: Liver; summary of the method: as §4
Mus musculus [14] = test: Evaluated in vivo for their ability to decrease plasma glucose levels in diabetic C57BL/KsJ db/db mouse at a dose 100 mg/kg/day. *p indicates <0.05; assay type: functional; summary of the method: as §2
Mus musculus [15] = test: Evaluated in vivo for their ability to decrease plasma glucose levels in diabetic C57BL/KsJ db/db mouse at a dose 100 mg/kg/day; NS=not significant; assay type: functional, organism-based; summary of the method: as §1
Mus musculus [16] = test: Evaluated for their ability to decrease plasma insulin levels in mouse at a dose 100 mg/kg/day.([…]); assay type: functional; summary of the method: as §1
[17] = target: T2, Tyrosine-protein phosphatase non-receptor type 1; test: Inhibition of PTPase activity using recombinant r-PTP1B and IR-triphosphopeptide as substrate; ND is no data.; summary of the method: as §3
Mus musculus [18] = test: Evaluated in vivo for their ability to decrease plasma glucose levels in diabetic C57BL/KsJ db/db mouse at a dose 100 mg/kg/day.,*p indicates <0.05; assay type: functional; summary of the method: as §2
Mus musculus [19] = test: Evaluated in vivo for their ability to decrease plasma glucose levels in diabetic C57BL/KsJ ob/ob mouse at a dose 100 mg/kg/day.; assay type: functional; summary of the method: as §2
Mus musculus [20] = test: Evaluated for their ability to decrease plasma insulin levels in mouse at a dose 100 mg/kg/day. **p indicates <0.01; assay type: functional; summary of the method: as §2
[21] = target: T1, Tyrosine-protein phosphatase non-receptor type 1 (Rattus norvegicus); test: Inhibition of Protein-tyrosine phosphatase 1B activity in rat hepatic membrane at a concentration of 50 uM using pNPP as the substrate; assay type: cell membranes; settings: Liver; summary of the method: as §4
Mus musculus [22] = test: Evaluated in vivo for their ability to decrease plasma glucose levels in diabetic C57BL/KsJ db/db mouse at a dose 100 mg/kg/day; NS is non significant; assay type: functional, organism-based; summary of the method: as §1

SMILES: Cc1oc(-c2ccc(C(F)(F)F)cc2)nc1COc1cccc(/C(=C/Cn2oc(=O)[nH]c2=O)c2ccc(F)cc2)c1
Decrease (Mus musculus [1]): 38%
Decrease (Mus musculus [2]): 34%
inhibition [3]: 1.2%
Inhibition % [4]: 28%

SMILES: C/C(=C\CC1OC(=O)NC1=O)c1cccc(OCc2nc(-c3ccc(OC(F)(F)F)cc3)oc2C)c1 (configuration not stated)
IC50 [10]: 46000 nM
Decrease [11]: Not significant
Decrease [12]: Not significant
inhibition [13]: 27%
Decrease (Mus musculus [14]): 40%

SMILES: C/C(=C\CC1SC(=O)NC1=O)c1cccc(OCc2nc(-c3ccccc3)oc2C)c1 (configuration not stated)
Decrease (Mus musculus [15]): inactive
inhibition [13]: 5%

SMILES: CCC/C(=C/Cn1oc(=O)[nH]c1=O)c1cccc(OCc2nc(-c3ccc(C(F)(F)F)cc3)oc2C)c1
Decrease [11]: Not significant
IC50 [17]: Not significant
Decrease [12]: Not significant
inhibition [13]: 58%
Decrease (Mus musculus [18]): 55%

SMILES: Cc1oc(-c2ccc(C(F)(F)F)cc2)nc1COc1cccc(/C(=C/Cn2oc(=O)[nH]c2=O)Cc2ccccc2)c1
Decrease (Mus musculus [19]): 23%
Decrease (Mus musculus [20]): 46%
inhibition [3]: 0.8%

SMILES: C/C(Cn1oc(=O)[nH]c1=O)=C(\C)c1cccc(OCc2nc(-c3ccc(C(F)(F)F)cc3)oc2C)c1
Decrease [11]: Not significant
Decrease [12]: Not significant
IC50 [6]: Not significant
inhibition [21]: 54%
Decrease (Mus musculus [22]): inactive

Continued, in another order:

IC50 [6]: Not significant
SMILES: C/C(=C\Cn1oc(=O)[nH]c1=O)c1cccc(OCc2nc(-c3ccccc3)oc2C)c1 (stereo in doubt; 67)
Decrease (Mus musculus [5]): 28%
Decrease (Mus musculus [1]): 75%
Decrease (Mus musculus [2]): 30%

IC50 [8]: 400 nM
SMILES: CCCCCCCC/C(=C\Cn1oc(=O)[nH]c1=O)c1cccc(OCc2nc(-c3ccc(C(F)(F)F)cc3)oc2C)c1
Decrease (Mus musculus [7]): inactive
Decrease (Mus musculus [9]): 43%

IC50 [10]: 2700 nM
Inhibition % [4]: 33%
SMILES: CCCCc1oc2ccccc2c1COc1cccc(/C(C)=C/Cn2oc(=O)[nH]c2=O)c1

IC50 [8]: 1800 nM
inhibition [13]: 51%
SMILES: Cc1oc(-c2ccc(C(F)(F)F)cc2)nc1COc1cccc(/C(I)=C/Cn2oc(=O)[nH]c2=O)c1
Decrease (Mus musculus [9]): 38%
Decrease (Mus musculus [16]): 64%
